Measurements published in ChEMBL document CHEMBL3297648, “Diterpenoids from the Chinese liverwort Heteroscyphus tener and their antiproliferative effects” (J Nat Prod, 2014).

How the values were obtained:
[1] = Antiproliferative activity against human RWPE1 cells assessed as inhibition of cell viability after 24 hrs by MTT assay; type: cell-based; settings: RWPE-1, 24 h
Summary of the method: (§1)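 Cells grown to 50–70% confluence (RWPE1 in K-SFM with pituitary extract and EGF; the other lines in RPMI 1640 with 10% FBS), 5% CO2, 37 °C. Treated for 24 h with DMSO vehicle, compounds, or cisplatin as positive control. MTT (5 mg/mL) added for 4 h, formazan dissolved in DMSO, absorbance read at 570 nm. Viability taken relative to untreated cells after blank subtraction, IC50 fitted from % viability, at least three experiments.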

DU-145 = assay: Antiproliferative activity against human DU145 cells assessed as inhibition of cell viability after 24 hrs by MTT assay; type: functional, cell-based; settings: DU-145, 24 h; summary of the method: as §1
[2] = Antiproliferative activity against human PC3 cells assessed as inhibition of cell viability after 24 hrs by MTT assay; type: functional, cell-based; settings: PC-3, 24 h; summary of the method: as §1
[3] = Antiproliferative activity against HBE cells assessed as inhibition of cell viability after 24 hrs by MTT assay; type: cell-based; settings: Homo sapiens; summary of the method: as §1
NCI-H292 = assay: Antiproliferative activity against human NCI-H292 cells assessed as inhibition of cell viability after 24 hrs by MTT assay; type: functional, cell-based; settings: NCI-H292, 24 h; summary of the method: as §1
NCI-H1299 = assay: Antiproliferative activity against human NCI-H1299 cells assessed as inhibition of cell viability after 24 hrs by MTT assay; type: functional, cell-based; settings: NCI-H1299, 24 h; summary of the method: as §1
A549 = assay: Antiproliferative activity against human A549 cells assessed as inhibition of cell viability after 24 hrs by MTT assay; type: functional, cell-based; settings: A549, 24 h; summary of the method: as §1
NCI-H446 = assay: Antiproliferative activity against human NCI-H446 cells assessed as inhibition of cell viability after 24 hrs by MTT assay; type: functional, cell-based; settings: NCI-H446, 24 h; summary of the method: as §1
K562 = assay: Antiproliferative activity against human K562 cells assessed as inhibition of cell viability after 24 hrs by MTT assay; type: functional, cell-based; settings: K562, 24 h; summary of the method: as §1

IC50 (DU-145) | IC50 (NCI-H292) | IC50 (NCI-H1299) | IC50 (A549) | IC50 (NCI-H446) | IC50 (K562) | Structure (SMILES) | IC50 [1] | IC50 [2] | IC50 [3]
> 40 µM | 39.9 µM | 27 µM | > 40 µM | > 40 µM | > 40 µM | CC(C)[C@H]1CC[C@]2(C)C[C@]3(O)C(=CC(=O)[C@H]3C)[C@@H](C)CC[C@@H]12 [ANADENSIN] | > 40 µM | > 40 µM | > 40 µM
18.9 µM | 10.7 µM | 21.9 µM | 21.5 µM | 16.7 µM | 34 µM | C=C[C@]1(C)CC[C@H]2[C@]3(C)CCCC(C)(C)[C@H]3[C@@H]3C[C@@]2(O1)C(=O)O3 | 26.4 µM | 20 µM | 53.2 µM
